Screens from PubChem.
Rows were chosen to be rich in hits. Some 2.2% of all compounds tested hit in one or more screens of this group.
Runt-CBFb FRET = inhibitors of RUNX1 Runt–CBFb binding, primary screen, biochemical, FRET, Cerulean-Runt, Venus-CBFb, uHTS; Runt-related transcription factor 1 (Homo sapiens) + Core-binding factor subunit beta …; Cerulean-Runt/Venus-CBFb FRET ratio 530/480, 1 h; inhibition, % at 20 µM; actives 0.46% (n = 220,000);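 active means inhibition over about 50% at 20 µM in the single-dose screen, limit read from the data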;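 further: 0% = DMSO wells and 100% = excess unlabeled CBFb competitor control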
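Measured by: fluorescence energy transfer, 422 nm excitation, 530/480 nm emission; Assay system: Cerulean-Runt domain; Medium: Tris pH 7.5 buffer with BSA; Measure: loss of energy transfer signal; Controls: 5 µM unlabeled CBFb as full-inhibition high control; Incubation: protein complex preformed 1 h, compound exposure 1 h, room temperature, dark.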
Hck-Nef inh = inhibitors of Nef-activated human Hck kinase, primary screen, biochemical, Z-Lyte FRET, 384-well, Hck-YEEI; Tyrosine-protein kinase HCK (Homo sapiens), P08631; Recombinant Hck-YEEI plus Nef, Z-Lyte FRET kinase assay; inhibition, % at 20 µM; actives 0.68% (n = 220,000);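 active means Hck-Nef kinase inhibition above about 50%, limit read from the data; inactive means inhibition below that limit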;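 further: 0% = DMSO with Hck plus Nef and 100% = Hck alone without Nef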
Runt-SMMHC FRET = inhibitors of RUNX1 Runt–CBFb-SMMHC binding, primary screen, biochemical, FRET, Cerulean-Runt, Venus-CBFb-SMMHC, uHTS. Runt-related transcription factor 1 (Homo sapiens) + Core-binding factor subunit beta …. actives 0.74% (n = 220,000). inhibition, % at 20 µM. Cerulean-Runt/Venus-CBFb-SMMHC FRET ratio 530/480, 1 h. AID 1434, 2008;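 active means mean inhibition across duplicate retests at 20 µM reaching about 50%, limit read from the data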;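 further: 0% = DMSO wells and 100% = wells with excess untagged CBFb-SMMHC; inhibitors lower the FRET ratio by blocking Runt binding to CBFb-SMMHC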
Tb hexokinase = Trypanosoma brucei hexokinase 1 inhibitors, primary screen, biochemical, G6PDH-coupled NADH absorbance, MLSCN library; hexokinase 1 [Trypanosoma brucei]; recombinant TbHK1, G6PDH-coupled NADH A340; inhibition, % at 10 µM; actives 0.11% (n = 220,000); AID 1430, 2008;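 active means inhibition of 50% or more in the single-dose primary screen; inactive means inhibition below 50%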
14-3-3 Bad PPI = inhibitors of 14-3-3 zeta/Bad binding, primary screen, biochemical, TR-FRET, bovine 14-3-3 zeta | 14-3-3 protein zeta/delta (Bos taurus), P63103 | inhibition, % at 21.7 µM | actives 0.71% (n = 220,000) | TR-FRET 14-3-3zeta/Dy647-pBad peptide displacement, 1 h;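 active means inhibition above about 70%, limit read from the data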;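 further: 0% = full 14-3-3 plus peptide FRET controls and 100% = background without 14-3-3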
RanGTP-Impb inh = inhibitors of RanGTP-importin-beta interaction, primary screen, biochemical, FRET, CFP-Ran, YFP-importin-beta, homogeneous; cell-free CFP-Ran/YFP-importin-beta FRET ratio; actives 1.1% (n = 300,000); inhibition, % (no concentration beside the values); Ran GTPase (GTP-bound) - importin-beta complex;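 active means more than half of the replicate wells show a fall in the fluorescence ratio signal beyond about 16%, limit read from the data, passing the limit was not always enough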;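 further: 0% = DMSO wells and 100% = Ran loaded with GDP instead of GTP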
Starred values were filed as active, the others as inactive; ? = inconclusive; / = no result shown; [ ] = dose if it differs, or a comment.

SMILES | Runt-CBFb FRET | Hck-Nef inh | Runt-SMMHC FRET | Tb hexokinase | 14-3-3 Bad PPI | RanGTP-Impb inh
COc1ccc(C2Oc3ccccc3C3=C2C(c2cccs2)n2ncnc2N3)cc1 (stereo not given) | 0 | 1 | -6 | -14 | 7 | 0
O=C1c2ccccc2C(=O)N1CCCCN(C(=O)c1ccco1)c1ccc(Cl)cc1 | -4 | 0 | -2 | 38 | 19 | 5
O=C(NNc1c2ccccc2nc2ccccc12)c1cccc(O)c1 | 22 | 1 | 35 | -8 | -17 | ?
CC(C)C[C@H](NC(=O)[C@H](Cc1ccccc1)n1c(=O)[nH]c2ccccc2c1=O)C(=O)N1CCC[C@H]1C(=O)O | / | / | / | / | / | -1
CC(=O)c1cc2c(cc1N/C(=N/S(=O)(=O)c1ccc(C)cc1)c1ccccc1)OCO2 | 0 | -2 | -1 | 37 | -5 | 23*
C=CCC1(/C=N/O)CCOC(C)(C)C1 (stereo not given) | 1 | 22 | 0 | -9 | 2 | 2
CCC(CC)c1nnc(NC(=O)C2COc3ccccc3O2)s1 (stereo not given) | -1 | 0 | 1 | 0 | -3 | 21*
COC(=O)c1c(NC(=O)CSc2nc3nc(C)cc(C)n3n2)sc(C)c1C | -3 | 1 | -2 | 32 | -6 | -1
CCn1c(C)cc2c(c1=O)C(c1ccccc1)C(C(=O)OC)=C(N)O2 (stereo not given) | -2 | 3 | 1 | 0 | -1 | 42*
COc1cc(C)c(Cl)cc1S(=O)(=O)NC1CC(C)(C)NC(C)(C)C1 | -1 | 14 | 0 | 28 | -6 | 7
Cc1cccc(CN2CCc3c(OCC(=O)N4CCCc5ccccc54)cccc3C2=O)c1 | -4 | 0 | 2 | -11 | 6 | 22*
COc1ccc(NC(=O)CN(C)CC(=O)Nc2sc3c(c2C(N)=O)CCC3)cc1 | / | / | / | / | / | 3
O=C(NN1CCOCC1)c1cccc(COc2cccc(Br)c2)c1 | 2 | 3 | 4 | -6 | 93* | 2
COc1ccc(-c2ccc(-c3noc(-c4ccccc4OC)n3)c(OC)n2)cc1 | 14 | 3 | 44 | -15 | -5 | 35*
CCOC(=O)C1CCCN(CC(=O)NC2CC2)C1 (stereo not given) | -2 | / | -7 | / | 77* | 1
CCc1nnc(NC(=O)CSc2nnc(C)c(=O)n2N)s1 | / | / | / | / | / | -2
CC(C)NC(=S)N1CCN(C/C=C/c2ccccc2)CC1 | 2 | 6 | 0 | -2 | -7 | 0
CCCCn1c(=O)nc2n(-c3ccc(OC)cc3)c3ccccc3cc-2c1=O | 17 | -10 | 27 | -13 | 3 | 9
O=C(N=Nc1c(O)[nH]c2ccc(Cl)cc12)c1cc(-c2cccs2)nc2ccccc12 | -2 | 9 | -6 | -23 | 88*[fluorescence artefact?] | 9
O=C(CCCN1C(=O)c2ccccc2C1=O)Nc1ccc2c(c1)OCCO2 | 1 | -3 | 2 | 6 | -10 | 3
CCOC(=O)C1CCCN(Cc2ccccc2F)C1 (stereo not given) | -2 | 0 | -4 | -3 | 73* | 0
O=C(CCCOc1ccc(Cl)cc1Cl)Nc1cccnc1 | -1 | 4 | 2 | -1 | 78* | ?
O=C1NC(=S)N/C1=C/c1ccc(-c2c(Br)cc([N+](=O)[O-])cc2Br)o1 | -16 | 17 | -36 | 15 | 95*[fluorescence artefact?] | /
O=C(c1ccc2c(c1)C(=O)N(CCCO)C2=O)c1ccc2c(c1)C(=O)N(CCCO)C2=O | 1 | -6 | -3 | -10 | 1 | /
CCc1cc[n+](-c2nc3ccccc3nc2[N-]S(=O)(=O)c2ccc(Br)s2)cc1 | -9 | 0 | 69* | -12 | 7 | 41*
COc1ccc(CN2CCSCC2)cc1O | 1 | 1 | 2 | -6 | 76* | -3
COC(=O)c1ccc(NC(=O)C(=O)c2c[nH]c3ccccc23)cc1 | / | / | / | / | / | 2
N#Cc1ccc(NC(=O)Cn2cnc(S(=O)(=O)N3CCc4ccccc43)c2)cc1 | / | / | / | / | / | 2
